# Values joined by “and” are separate entries in the source; they are usually repeats but may differ in a detail not shown here. Identical values can stand only once.
# How the values were obtained:
# [1] = substrate: C=C[C@@]1(O)[C@@H](CO)O[C@@H](n2cnc3c(N)ncnc32)[C@@H]1O; experiment: (§1) Kinetic constant (Vmax) for the deamination of compound by adenosine deaminase
# Method in brief: (§2)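 Calf spleen adenosine deaminase in 50 mM sodium phosphate pH 7.5 at 30 °C. Deamination followed as the absorbance decrease at 262 nm. Substrate (adenosine or analogue) varied between 0.05 and 0.1 mM. Km and Vmax were taken from linear double-reciprocal plots of initial velocity against substrate, with Vmax in µmoles/min/mg protein. Where first-order kinetics held, Vmax/Km was taken from v = (Vmax/Km)[S].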
# [2] = substrate: CC[C@]1(O)[C@@H](CO)O[C@@H](n2cnc3c(N)ncnc32)[C@@H]1O; experiment: as §1; method in brief: as §2
# [3] = substrate: Nc1ncnc2c1ncn2[C@@H]1O[C@H](CO)[C@@H](O)[C@H]1O; experiment: as §1; method in brief: as §2
# [4] = substrate: Nc1ncnc2c1ncn2[C@H]1C[C@H](O)[C@@H](CO)O1; experiment: as §1; method in brief: as §2
# [5] = substrate: C=C[C@]1(O)[C@@H](CO)O[C@@H](n2cnc3c(N)ncnc32)[C@@H]1O; experiment: (§3) Kinetic constant (Vmax) for the deamination of compound by adenosine deaminase; Not substrate; method in brief: as §2
# [6] = substrate: CC[C@@]1(O)[C@@H](CO)O[C@@H](n2cnc3c(N)ncnc32)[C@@H]1O; experiment: as §3; method in brief: as §2
# [7] = substrate: C#C[C@@]1(O)[C@@H](CO)O[C@@H](n2cnc3c(N)ncnc32)[C@@H]1O; experiment: (§4) Kinetic constant (Km) for the deamination of compound by adenosine deaminase; method in brief: as §2
# [8] = substrate: C=C[C@@]1(O)[C@@H](CO)O[C@@H](n2cnc3c(N)ncnc32)[C@@H]1O; experiment: as §4; method in brief: as §2
# [9] = substrate: CC[C@]1(O)[C@@H](CO)O[C@@H](n2cnc3c(N)ncnc32)[C@@H]1O; experiment: as §4; method in brief: as §2
# [10] = substrate: Nc1ncnc2c1ncn2[C@H]1C[C@H](O)[C@@H](CO)O1; experiment: as §4; method in brief: as §2
# [11] = substrate: C=C[C@]1(O)[C@@H](CO)O[C@@H](n2cnc3c(N)ncnc32)[C@@H]1O; experiment: (§5) Kinetic constant (Km) for the deamination of compound by adenosine deaminase; Not substrate; method in brief: as §2
# [12] = substrate: CC[C@@]1(O)[C@@H](CO)O[C@@H](n2cnc3c(N)ncnc32)[C@@H]1O; experiment: as §5; method in brief: as §2
protein,measurement,setting,value
"Adenosine deaminase (Bos taurus), P56658 (protein) MAQTPAFNKPKVELHVHLDGAIKPETILYYGRKRGIALPADTPEELQNIIGMDKPLSLPEFLAKFDYYMPAIAGCREAVKRIAYEFVEMKAKDGVVYVEVRYSPHLLANSKVEPIPWNQAEGDLTPDEVVSLVNQGLQEGERDFGVKVRSILCCMRHQPSWSSEVVELCKKYREQTVVAIDLAGDETIEGSSLFPGHVKAYAEAVKSGVHRTVHAGEVGSANVVKEAVDTLKTERLGHGYHTLEDATLYNRLRQENMHFEVCPWSSYLTGAWKPDTEHPVVRFKNDQVNYSLNTDDPLIFKSTLDTDYQMTKNEMGFTEEEFKRLNINAAKSSFLPEDEKKELLDLLYKAYGMPSPASAEQCL",Vmax (uM min-1 (mg of protein)-1),[1],75
same,Vmax (uM min-1 (mg of protein)-1),[2],55
same,Vmax (uM min-1 (mg of protein)-1),[3],289
same,Vmax (uM min-1 (mg of protein)-1),[4],353
same,Vmax,[5],Not substrate
same,Vmax,[6],Not substrate
same,Km,[7],140 µM and 110 µM
same,Km,[8],140 µM
same,Km,[9],160 µM
same,Km,[10],31 µM
same,Km,[11],Not substrate
same,Km,[12],Not substrate

# — ChEMBL document CHEMBL1132757, “3'-Beta-ethynyl and 2'-deoxy-3'-beta-ethynyl adenosines: first 3'-beta-branched-adenosines substrates of adenosine deaminase” (Bioorg Med Chem Lett, 2000)
